Assay results as given in ChEMBL document CHEMBL1137574, “Synthesis and structure-activity relationship for a novel class of potent and selective carbamate-based inhibitors of hormone selective lipase with acute in vivo antilipolytic effects” (J Med Chem, 2007).

Assays:
Acetylcholinesterase = Acetylcholinesterase (Homo sapiens, UniProt P22303); test: Inhibition of acetylcholine esterase
In short: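 Acetylcholinesterase activity measured with acetylthiocholine substrate. Inhibitor at six concentrations in 5-fold steps from a maximum of 100 µM, duplicate measurements averaged. IC50 from variable-slope sigmoidal dose-response fit.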

Cholinesterase = Cholinesterase (Homo sapiens, UniProt P06276); test: Inhibition of butyrylcholine esterase
Cholinesterase, sequence (P06276 whole entry): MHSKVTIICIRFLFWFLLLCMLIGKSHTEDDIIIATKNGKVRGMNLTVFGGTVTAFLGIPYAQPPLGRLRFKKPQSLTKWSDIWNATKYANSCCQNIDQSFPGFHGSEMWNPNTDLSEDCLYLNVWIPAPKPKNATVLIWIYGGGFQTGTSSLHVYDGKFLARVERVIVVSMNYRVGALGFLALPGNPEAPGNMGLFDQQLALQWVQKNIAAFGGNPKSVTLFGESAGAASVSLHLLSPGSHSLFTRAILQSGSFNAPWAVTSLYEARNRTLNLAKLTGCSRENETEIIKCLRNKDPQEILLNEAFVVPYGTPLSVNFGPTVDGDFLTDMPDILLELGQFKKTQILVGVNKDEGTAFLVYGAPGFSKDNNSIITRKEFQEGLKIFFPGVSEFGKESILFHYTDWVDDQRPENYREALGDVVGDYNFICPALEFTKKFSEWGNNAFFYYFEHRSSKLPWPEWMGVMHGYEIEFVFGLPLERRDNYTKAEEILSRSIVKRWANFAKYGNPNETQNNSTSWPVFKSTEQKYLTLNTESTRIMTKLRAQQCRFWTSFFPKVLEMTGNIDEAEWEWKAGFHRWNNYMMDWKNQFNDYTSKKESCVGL

Hormone-sensitive lipase = target: T1, Hormone-sensitive lipase (Homo sapiens, UniProt Q05469); test: Inhibition of recombinant human hormone-sensitive lipase
T1 sequence (Q05469 whole entry): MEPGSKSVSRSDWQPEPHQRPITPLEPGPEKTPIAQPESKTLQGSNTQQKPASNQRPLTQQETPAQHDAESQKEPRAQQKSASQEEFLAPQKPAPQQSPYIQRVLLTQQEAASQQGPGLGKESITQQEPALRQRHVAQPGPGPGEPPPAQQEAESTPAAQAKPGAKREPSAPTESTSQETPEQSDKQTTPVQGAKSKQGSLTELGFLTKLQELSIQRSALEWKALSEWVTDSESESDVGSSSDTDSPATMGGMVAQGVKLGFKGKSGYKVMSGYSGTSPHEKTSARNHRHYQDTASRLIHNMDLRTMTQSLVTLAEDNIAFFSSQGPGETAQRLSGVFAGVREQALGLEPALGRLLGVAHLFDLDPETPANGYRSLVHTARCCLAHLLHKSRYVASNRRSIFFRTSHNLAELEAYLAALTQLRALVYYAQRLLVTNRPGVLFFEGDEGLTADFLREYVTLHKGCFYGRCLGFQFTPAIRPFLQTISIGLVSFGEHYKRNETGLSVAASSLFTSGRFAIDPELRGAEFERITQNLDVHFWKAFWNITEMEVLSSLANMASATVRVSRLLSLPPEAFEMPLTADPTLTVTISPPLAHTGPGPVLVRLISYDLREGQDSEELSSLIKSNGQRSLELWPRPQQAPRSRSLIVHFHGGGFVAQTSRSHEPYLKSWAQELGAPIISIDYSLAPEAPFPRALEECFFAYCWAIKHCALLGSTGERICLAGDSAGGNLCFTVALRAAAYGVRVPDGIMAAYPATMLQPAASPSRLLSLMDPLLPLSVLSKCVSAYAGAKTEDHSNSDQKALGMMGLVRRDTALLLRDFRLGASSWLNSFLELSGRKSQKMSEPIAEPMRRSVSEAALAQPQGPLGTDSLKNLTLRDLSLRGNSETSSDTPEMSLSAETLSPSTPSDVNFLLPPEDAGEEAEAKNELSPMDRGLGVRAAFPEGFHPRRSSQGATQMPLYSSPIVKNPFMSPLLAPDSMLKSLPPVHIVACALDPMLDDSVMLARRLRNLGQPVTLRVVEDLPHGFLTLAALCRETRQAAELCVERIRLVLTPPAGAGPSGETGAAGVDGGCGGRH

[1] = Clearance in Sprague-Dawley rat at 1.1 mg/kg, iv and 2.2 mg/kg, po; format: ADME, organism-based; settings: in vivo
In short: (§1)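 Rat PK study, one rat per time point. Dosed i.v. and p.o. by gavage in 10% hydroxypropyl cyclodextrin in phosphate buffer pH 7.0; one compound was given in 20% Tween 80 plus 5% glucose in phosphate buffer pH 7.0. Plasma was diluted 1:1 with 10% methanol and centrifuged, then quantified by turbulent-flow chromatography–MS/MS against plasma calibration curves spanning 10-3000 ng/mL.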

[2] = Oral bioavailability in Sprague-Dawley rat at 2.2 mg/kg, po; format: ADME, organism-based; settings: in vivo; in short: as §1
[3] = Cmax in Sprague-Dawley rat at 0.5 mg/kg, iv and 1 mg/kg, po; format: ADME, organism-based; settings: in vivo
In short: (§2)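 Male Sprague-Dawley rats, 12 weeks old, dosed by oral gavage and i.v. in 10% hydroxypropyl cyclodextrin in phosphate buffer pH 7.0, with one rat per time point. Plasma was diluted 1:1 in 10% methanol, centrifuged and quantified by turbulent-flow chromatography–tandem MS against plasma calibration curves (10-3000 ng/mL).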

[4] = Oral bioavailability in Sprague-Dawley rat at 1 mg/kg, po; format: ADME, organism-based; settings: in vivo; in short: as §2

Acetylcholinesterase, sequence (P22303 whole entry): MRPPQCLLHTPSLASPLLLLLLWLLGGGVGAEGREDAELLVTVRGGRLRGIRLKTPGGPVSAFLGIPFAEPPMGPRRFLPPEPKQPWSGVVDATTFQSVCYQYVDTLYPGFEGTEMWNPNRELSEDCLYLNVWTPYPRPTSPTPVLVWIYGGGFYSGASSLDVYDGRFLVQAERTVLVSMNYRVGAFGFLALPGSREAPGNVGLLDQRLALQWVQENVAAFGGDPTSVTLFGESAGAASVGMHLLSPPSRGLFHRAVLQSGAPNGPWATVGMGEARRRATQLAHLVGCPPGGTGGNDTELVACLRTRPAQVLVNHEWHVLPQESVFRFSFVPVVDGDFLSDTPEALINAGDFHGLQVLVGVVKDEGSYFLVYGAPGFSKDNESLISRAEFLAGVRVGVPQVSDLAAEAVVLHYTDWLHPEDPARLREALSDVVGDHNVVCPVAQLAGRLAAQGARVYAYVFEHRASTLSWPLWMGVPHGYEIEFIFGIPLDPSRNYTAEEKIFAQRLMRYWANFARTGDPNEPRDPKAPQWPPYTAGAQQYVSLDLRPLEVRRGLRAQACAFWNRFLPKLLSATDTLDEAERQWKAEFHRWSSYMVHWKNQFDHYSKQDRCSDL

Row | Compound | IC50 (Acetylcholinesterase) [µM] | IC50 (Cholinesterase) [µM] | also measured
1 | O=C(Oc1ccc(Oc2ccc(C(F)(F)F)cn2)cc1)N1CCc2ccccc2C1 | > 50 | > 50 | –
2 | CN(C(=O)Oc1ccc(Oc2ccccc2)cc1)c1ccccc1 | > 50 | > 50 | IC50 (Hormone-sensitive lipase): > 5 µM
3 | CN(Cc1ccccc1)C(=O)Oc1ccc(Oc2ccc(C(F)(F)F)cn2)cc1 | > 50 | > 50 | –
4 | O=C(Oc1ccc(Oc2ccc(C(F)(F)F)cn2)cc1)N1CCCC1 | > 50 | > 50 | –
5 | CN(C(=O)Oc1ccc(Oc2ncc(C(F)(F)F)cc2Cl)cc1)c1ccccc1 | > 50 | > 50 | –
6 | CCN(C(=O)Oc1ccc(Oc2ccc(C(F)(F)F)cn2)cc1)c1ccccc1 | – | – | IC50 (Hormone-sensitive lipase): > 5 µM
7 | CN(C(=O)Oc1ccc(Oc2ccc(C(F)(F)F)cn2)cc1)c1ccccc1 | > 50 | > 50 | clearance [1]: 61 mL/min/kg; bioavailability [2]: 16%
8 | COc1ccccc1N(C)C(=O)Oc1ccc(Oc2ccc(C(F)(F)F)cn2)cc1 | > 50 | > 50 | –
9 | CN(C(=O)Oc1ccc(Oc2c(Cl)cncc2Cl)cc1)c1ccccc1 | > 50 | > 50 | –
10 | CN(C(=O)Oc1ccc(Oc2ccc(C(F)(F)F)cn2)cc1)C(C)(C)C | > 50 | > 50 | IC50 (Hormone-sensitive lipase): > 5 µM
11 | CN(C(=O)Oc1ccc(Oc2ccc(Cl)cn2)cc1)c1ccccc1 | > 50 | > 50 | –
12 | CN(C(=O)Oc1ccc(Oc2ccc(C(F)(F)F)cn2)cc1)c1ccc(Cl)cc1 | > 50 | > 50 | –
13 | O=C(Oc1ccc(Oc2ccc(C(F)(F)F)cn2)cc1)N1CCCc2ccc(C(F)(F)F)cc21 | > 50 | > 50 | IC50 (Hormone-sensitive lipase): > 5 µM
14 | CN(C(=O)Oc1ccc(Oc2ccc(C(F)(F)F)cn2)cc1)C1CCCCC1 | > 50 | > 50 | IC50 (Hormone-sensitive lipase): > 5 µM
15 | CN(C)C(=O)Oc1ccc(Oc2ncc(Cl)cc2Cl)cc1 | > 50 | > 50 | IC50 (Hormone-sensitive lipase): > 50 µM
16 | CC1CCCN(C(=O)Oc2ccc(Oc3ccc(C(F)(F)F)cn3)cc2)C1 (stereo not drawn) | > 50 | > 50 | –
17 | O=C(Oc1ccc(Oc2ccc(C(F)(F)F)cn2)cc1)N1CCCCC1 | > 50 | 8.2 | –
18 | CN(C(=O)Oc1ccc(Oc2ncc(Cl)cc2Cl)cc1)c1ccccc1 | > 50 | > 50 | –
19 | CN(C(=O)Oc1ccc(Oc2ccc(C(F)(F)F)cn2)cc1)c1ccccc1Cl | > 50 | > 50 | –

Row | Compound | IC50 (Acetylcholinesterase) [µM] | IC50 (Cholinesterase) [µM] | also measured
20 | CN(C(=O)Oc1ccc(Oc2ccc(C(F)(F)F)cn2)cc1)c1cccc(Cl)c1 | > 50 | > 50 | –
21 | Cc1cccc(N(C)C(=O)Oc2ccc(Oc3ccc(C(F)(F)F)cn3)cc2)c1 | > 50 | > 50 | –
22 | O=C(Oc1ccc(Oc2ccc(C(F)(F)F)cn2)cc1)N1Cc2ccccc2C1 | > 50 | > 50 | –
23 | CC1CN(C(=O)Oc2ccc(Oc3ccc(C(F)(F)F)cn3)cc2)CC(C)O1 (stereo not drawn) | > 50 | > 50 | –
24 | O=C(c1ccccc1)C1CCN(C(=O)Oc2ccc(Oc3ccc(C(F)(F)F)cn3)cc2)CC1 | – | > 50 | –
25 | CC(C)N(C)C(=O)Oc1ccc(Oc2ccc(C(F)(F)F)cn2)cc1 | > 50 | > 50 | IC50 (Hormone-sensitive lipase): > 5 µM
26 | Cc1ccc(N(C)C(=O)Oc2ccc(Oc3ccc(C(F)(F)F)cn3)cc2)cc1 | > 50 | > 50 | –
27 | Cc1ccccc1N(C)C(=O)Oc1ccc(Oc2ccc(C(F)(F)F)cn2)cc1 | > 50 | > 50 | –
28 | O=C(Oc1ccc(Oc2ccc(C(F)(F)F)cn2)cc1)N1CCc2ccccc21 | > 50 | > 50 | IC50 (Hormone-sensitive lipase): > 3 µM
29 | CN(C(=O)Oc1ccc(Nc2ccc(C(F)(F)F)cn2)cc1)c1ccccc1 | > 50 | > 50 | –
30 | O=C(Oc1ccc(Oc2ncc(Cl)cc2Cl)cc1)N1CCOCC1 | > 50 | > 50 | –
31 | O=C(Oc1ccc(Oc2ccc(C(F)(F)F)cn2)cc1)N1CCC(Cc2ccccc2)CC1 | – | > 50 | –
32 | CCCCNC(=O)Oc1ccc(Oc2ncc(Cl)cc2Cl)cc1 | > 50 | 19 | –
33 | CC1CCN(C(=O)Oc2ccc(Oc3ccc(C(F)(F)F)cn3)cc2)CC1 | > 50 | > 50 | –
34 | COc1ccc(N(C)C(=O)Oc2ccc(Oc3ccc(C(F)(F)F)cn3)cc2)cc1 | > 50 | > 50 | –
35 | O=C(Oc1ccc(Oc2ccc(C(F)(F)F)cn2)cc1)N1CCOCC1 | > 50 | > 50 | Cmax [3]: 21 ng/mL; bioavailability [4]: 12%
36 | CC1CCCCN1C(=O)Oc1ccc(Oc2ccc(C(F)(F)F)cn2)cc1 (stereo not drawn) | > 50 | > 50 | IC50 (Hormone-sensitive lipase): > 5 µM
37 | O=C(Oc1ccc(Oc2ncc(Cl)cc2Cl)cc1)N1CCCC1 | > 50 | > 50 | –
